Assay outcomes from PubChem.
In the library only some 2.9% were active in any assay of this set; here they are far more common.
HSP90 refold inh: HSP90 refolding inhibition in rabbit reticulocyte lysate | 290,000 tested, 0.91% active | luciferase refolding luminescence, 3 h | inhibition, % at 5.6 µM;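 active means inhibition above the screen-wide mean plus 3 SD, computed separately per campaign, cut at about 16% in these data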;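 further: 0% = DMSO wells and 100% = 60 µM geldanamycin wells; inhibitors lower the luminescence because luciferase stays unfolded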
SENP8 block-1: inhibitors of human SENP8 protease | Q96LD8 | purified SENP8, Z-RLRGG-aminoluciferin cleavage, luminescence | inhibition, % at 10 µM | 330,000 tested, 1.2% active | AID 2540; in the data active means inhibition above about 50%
Target sequence (Q96LD8 whole entry, looked up): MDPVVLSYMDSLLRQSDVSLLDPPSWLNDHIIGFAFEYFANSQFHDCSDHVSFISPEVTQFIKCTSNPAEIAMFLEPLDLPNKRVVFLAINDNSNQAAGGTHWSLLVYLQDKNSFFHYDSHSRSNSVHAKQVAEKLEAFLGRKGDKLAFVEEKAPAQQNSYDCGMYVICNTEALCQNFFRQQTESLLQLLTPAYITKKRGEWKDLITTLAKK
SENP1 FRET inh: blocks the human SENP1 SUMO protease catalytic domain. inhibition, % at 10 µM. 360,000 tested, 0.21% active. recombinant SENP1 catalytic domain, CyPet-SUMO1-YPet FRET cleavage;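 active means inhibition at least 30% at 10 µM, raw YFP signal under a set limit, fluorescence ratio 0.5 to 1.5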;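 further: 0% = enzyme with DMSO and 100% = no enzyme wells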
Target sequence (Q9P0U3 419-644 limits assumed): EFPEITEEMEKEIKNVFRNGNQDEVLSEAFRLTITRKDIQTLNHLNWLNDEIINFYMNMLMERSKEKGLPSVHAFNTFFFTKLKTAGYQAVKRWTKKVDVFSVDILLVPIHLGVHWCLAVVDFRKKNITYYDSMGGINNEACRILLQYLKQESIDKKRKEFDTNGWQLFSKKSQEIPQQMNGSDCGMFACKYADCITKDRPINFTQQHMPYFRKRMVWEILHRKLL
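material = recombinant human SENP1 catalytic domain, His6-tagged | quantity = 20 pM enzyme | reagent = 25 nM SUMO1 FRET substrate | compound dosing = 10 µM single point, 0.5% DMSO | timing = 50 min enzyme reaction, room temperature, light-protected | detection = FRET, CFP and YFP emission | control set = no-enzyme low, enzyme-DMSO high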
SENP7 inh: inhibitors of human SENP7 protease; Q9BQF6; recombinant SENP7, Z-RLRGG-aminoluciferin luminescence, 40 min; inhibition, % at 5 µM; 330,000 tested, 1.5% active;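 active means inhibition above about 50% at the single test dose, limit read from the data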;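 further: plate controls were DMSO with enzyme for no effect and no enzyme buffer wells for full effect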
SENP8 block-2: SENP8 (human) protease inhibition; inhibition, % at 20 µM; recombinant SENP8, Nedd8 substrate fluorescence; 360,000 tested, 0.64% active; Q96LD8; in the data active means inhibition mostly above about 40%, no sharp cut-off; inactive means mostly below about 27%
SENP6 block: SENP6 protease inhibition; Recombinant SENP6 catalytic domain, aminoluciferin luminescence; 330,000 tested, 1.8% active; inhibition, % at 10 µM;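 active means inhibition above about 50% at the single tested dose, limit read from the data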;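 further: plate controls were DMSO wells with enzyme for no effect and DMSO wells lacking enzyme for full effect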
SENP8 inh conf: SENP8 (human) inhibition, single concentration confirmation; shares compounds with SENP8 block-2; purified SENP8, Nedd8-AMC/pro-Nedd8 cleavage fluorescence, 30 min; inhibition, % at 25 µM; 1,400 tested, 15% active; in the data active means inhibition mostly above about 39%, no sharp cut-off; inactive means mostly below about 34%
Active calls of the source: *; . = no result shown.

SMILES	HSP90 refold inh	SENP8 block-1	SENP1 FRET inh	SENP7 inh	SENP8 block-2	SENP6 block	SENP8 inh conf
CCCC(=O)OCCNc1cc(SCc2ccco2)c2nonc2c1[N+](=O)[O-]	-2	26	-15	18	62*	32	6
Cc1ccc(C(C(=O)NCC2CCCO2)N(C(=O)c2snc(C(N)=O)c2N)c2ccccc2F)o1 (stereo not drawn)	1	1	-33	9	-318	-13	.
COc1ccc(-c2cc3nc4n(c(=O)c3s2)CCCCC4)cc1	-3	30	0	18	-403	46	.
N#CC(c1ccc(Cl)nn1)c1ccccc1Cl (stereo not drawn)	3	3	2	5	41*	-8	9
N#Cc1c(N)n(CCOC(=O)c2cccc(Br)c2)c2nc3ccccc3nc12	0	6	-32	14	-486	1	.
COc1ccc(-c2ccc(C(=O)NCc3cccs3)c3occc23)c(C)c1	.	.	0	.	-242	.	.
C[C@H](O)[C@@H]1CN2CCc3c([nH]c4ccccc34)[C@@H]2C[C@@H]1N(C)C(=O)NC1CCCCC1	.	.	-26	.	-170	.	.
CN1CCC2(CC1)N=C(c1ccc(F)cc1)C(=S)N2C(=O)c1ccc(C(C)(C)C)cc1	1	1	2	6	53*	13	32
COc1cc(C(=O)Nc2ccc(NC(=O)c3ccccc3Cl)nc2)cc(OC)c1OC	2	20	-2	5	14	16	.
Cc1ccc2c(c1)c(/C=C/c1cc[n+](C)cc1)c(C)n2C	0	4	-19	3	44*	2	20
O=C(C1=NOC2(C1)C(=O)Nc1ccccc12)N1CCCCC1 (stereo not drawn)	.	.	2	.	2	.	.
O=C(NC1CCCCC1)C(c1ccco1)N(CCc1ccccc1)C(=O)C(F)(F)F (stereo not drawn)	-1	2	-1	0	45*	-11	20
C=CC[C@H](CC(=O)N(CCO)Cc1ccccc1)C(=O)N[C@H](COC(=O)[C@@H](CC=C)CC(=O)OC(C)(C)C)c1ccccc1	.	2	5	8	24	14	.
CC(=O)C1=C(C)NC(C)=C(C(C)=O)C1c1ccccc1	-2	11	2	0	41*	2	11
Cc1ccc(-c2csc(N/N=C/c3ccco3)n2)cc1	4	0	-6	6	-21	7	.
Cc1ccc(NNC(=O)Nc2ccc(Cl)cc2)nn1	-2	-6	2	5	48*	-1	2
O=[N+]([O-])c1ccc(-[n+]2ccc3ccccc3c2)c([N+](=O)[O-])c1	.	22	3	0	46*	41	35
Cc1ccc(-c2csc(NC(=O)c3cccc([N+](=O)[O-])c3)n2)cc1	4	0	3	-9	48*	-2	19
CCOc1cc(NC2CS(=O)(=O)CC2O)c(OCC)cc1NC(=O)c1ccccc1 (stereo not drawn)	1	8	-2	5	44*	12	32
CC(C)C1C(=O)N(Cc2cn(CCC3OCCCO3)nn2)CCS(=O)(=O)N1Cc1ccc(-c2ccc(Cl)nc2)cc1 (stereo not drawn)	.	.	-1	.	3	.	.
CCOc1cc(/C=C2\N=C(SC)SC2=O)cc([N+](=O)[O-])c1OC(C)=O	-2	10	7	-8	45*	16	9
O=C(Nc1nc(=O)c2ccccc2s1)c1ccc(Cl)cc1	1	-22	3	27	24	7	.
NS(=O)(=O)c1ccc(NN=C2CCCCC2)c([N+](=O)[O-])c1	-1	-7	0	0	25	-14	.
COc1ccc(N2CC(C(=O)Nc3ccccc3N3CCCC3)CC2=O)c(OC)c1 (stereo not drawn)	.	5	2	-6	2	-7	.
Cc1ccc(Nc2nnc(-c3ccncc3)s2)c(Br)c1	-3	4	2	12	7	4	.
COC(=O)CSc1nnc(CNS(=O)(=O)c2ccc(C)cc2)n1C	-3	-1	2	-3	42*	7	-1
N#Cc1ccc(S(=O)(=O)NCC(=O)OCC(=O)N2CCCC2=O)cc1	.	4	0	9	6	-9	.
C#CCOCCOCCOCCNc1nc(N2CCOCC2)nc(N2CCN(C(=O)[C@H](Cc3cc4ccccc4[nH]3)n3cc([C@@H](N)CC(C)C)nn3)CC2)n1	6	-18	-22	-7	-23	-32	.
O=C(O)c1ncsc1-c1ccccc1	-1	-3	1	-3	43*	-12	23
NC(=O)N/N=C/C=C/c1ccc(F)cc1	-1	5	3	-1	43*	-39	25
